The results in this text go back to ChEMBL document CHEMBL2203225, “Dehydrozingerone, a structural analogue of curcumin, induces cell-cycle arrest at the G2/M phase and accumulates intracellular ROS in HT-29 human colon cancer cells” (J Nat Prod, 2012).

The test system of series [1] is HT-29. Kind of series: Cell cycle arrest in human HT-29 cells assessed as ROS-stimulated accumulation at G2/M phase at 62.5 to 250 uM after 24 hrs by propidium iodide based FACS flow cytometry.
The test system of series [2] is HT-29. The series is described as follows: Induction of ROS generation in human HT-29 cells at > 250 uM after 24 hrs by FACS flow cytometry. Type of series: functional, cell-based. (In flow cytometry, cells or beads pass a laser one at a time.)
The subject of series [3] is HT-29. The series is described as follows: Cytotoxicity against human HT-29 cells assessed as growth inhibition after 72 hrs by WST-8 assay. The class given is functional. The procedure, abridged: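 Viability read by WST-8 (Cell Counting Kit-8) after 72 h incubation of HT-29 cells with compound. Cells cultured in DMEM with 10% FBS at 37 °C, 5% CO₂. Means ± SD, n = 3.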
(In general: Tetrazolium assays rely on reduction of a dye to a coloured formazan, in cell work by metabolically active cells.)

Series [4] relates to HT-29. The series is described as follows: Cytotoxicity against human HT-29 cells assessed as dead cells at GI70 concentration after 72 hrs by WST-8 assay. The class given is functional. The essentials:
(§1)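 HT-29 colon cancer cells grown in DMEM with 10% FBS, 2 mM glutamine, penicillin and streptomycin at 37 °C, 5% CO2. Cells exposed to compound or vehicle (0.1% DMSO) for 72 h. Live and dead cells were counted by ViaCount staining on a Guava EasyCyte Plus flow cytometer, and percent dead cells was calculated. Mean ± SD, n = 3.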

Series [5] deals with HT-29. Kind of series: Cytotoxicity against human HT-29 cells assessed as dead cells at > 31.3 uM after 72 hrs by […]. The class given is functional. The procedure, abridged:
as §1

The subject of series [6] is HCT-15. The series is described as follows: Cell cycle arrest in human HCT15 cells assessed as ROS-stimulated accumulation at G2/M phase after 24 hrs by propidium iodide based FACS flow cytometry in presence of alpha-tocopherol. Type of series: functional.
The subject of series [7] is WI-38. The series is described as follows: Cell cycle arrest in human WI38 cells assessed as ROS-stimulated accumulation at G2/M phase at 250 uM after 24 hrs by propidium iodide based FACS flow cytometry in presence of N-acetyl-L-cysteine. The settings on record: wi-38, 24 h.
In series [8] the test system is HT-29. The series is described as follows: Upregulation of CDK1 gene expression in human HT-29 cells at 125 to 500 uM after 24 hrs by Western blotting. Type of series: functional, cell-based. The essentials:
(§2)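 HT-29 cells treated 24 h or given 0.1% DMSO, then lysed in 50 mM Tris-HCl with 1% SDS and protease inhibitors. Blots were blocked in 5% skim milk/TBST for 1 h at RT and probed with primary antibody for 1 h at RT. Detection by ECL, with β-actin as loading control.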
On the technique in general: Immunoblotting shows a protein as a band on a membrane.

The test system of series [9] is HT-29. Kind of series: Cell cycle arrest in human HT-29 cells assessed as ROS-stimulated accumulation at G2/M phase at 125 to 500 uM after 24 hrs by propidium iodide based FACS flow cytometry in presence of N-acetyl-L-cysteine. Type of series: functional. The procedure, abridged:
(§3)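 HT-29 cells grown in DMEM with 10% FBS and 2 mM glutamine at 37 °C, 5% CO₂, treated 24 h, then permeabilized with 0.1% Triton X-100. Stained with 100 μg/mL propidium iodide and analysed for G1, S and G2/M fractions by FACSCalibur flow cytometry. Data are means ± SD, n = 3, versus 0.1% DMSO control.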

For series [10], the system named is HT-29. Kind of series: Cytotoxicity against human HT-29 cells assessed as dead cells at 500 uM after 72 hrs by […]. The class given is functional. The essentials: as §1
In series [11] the test system is HT-29. Kind of series: Cytotoxicity against human HT-29 cells assessed as dead cells at 1000 uM after 72 hrs by […]. Type of series: functional. The procedure, abridged:
as §1

For series [12], the system named is HCT-15. Kind of series: Cell cycle arrest in human HCT15 cells assessed as ROS-stimulated accumulation at G2/M phase after 24 hrs by propidium iodide based FACS flow cytometry in presence of L-ascorbic acid. The class given is functional.
Series [13] relates to HT-29. Kind of series: Cell cycle arrest in human HT-29 cells assessed as ROS-stimulated accumulation at G2/M phase after 24 hrs by propidium iodide based FACS flow cytometry in presence of alpha-tocopherol. Type of series: functional. The procedure, abridged: as §3
Series [14] concerns HCT-116. The series is described as follows: Cell cycle arrest in human HCT116 cells assessed as ROS-stimulated accumulation at G2/M phase after 24 hrs by propidium iodide based FACS flow cytometry in presence of alpha-tocopherol. Type of series: functional.
Series [15] concerns HT-29. The series is described as follows: Cell cycle arrest in human HT-29 cells assessed as ROS-stimulated accumulation at G2/M phase after 24 hrs by propidium iodide based FACS flow cytometry in presence of PEG-penetreated catalase. Type of series: functional. The procedure, abridged: as §3
For series [16], the system named is HT-29. Kind of series: Cell cycle arrest in human HT-29 cells assessed as ROS-stimulated increase in p21 at 250 to 500 uM after 24 hrs by Western blotting in presence of N-acetyl-L-cysteine. Type of series: functional, cell-based.
Series [17] relates to HT-29. Kind of series: Cell cycle arrest in human HT-29 cells assessed as ROS-stimulated accumulation at G2/M phase after 24 hrs by propidium iodide based FACS flow cytometry in presence of SOD. The class given is functional. The procedure, abridged:
as §3

The subject of series [18] is HCT-15. The series is described as follows: Cell cycle arrest in human HCT15 cells assessed as ROS-stimulated accumulation at G2/M phase after 24 hrs by propidium iodide based FACS flow cytometry in presence of N-acetyl-L-cysteine. The class given is functional.
The test system of series [19] is HT-29. Kind of series: Cell cycle arrest in human HT-29 cells assessed as ROS-stimulated accumulation at G2/M phase after 24 hrs by propidium iodide based FACS flow cytometry in presence of L-ascorbic acid. The class given is functional. The essentials: as §3
In series [20] the test system is HT-29. The series is described as follows: Upregulation of p21 gene expression in human HT-29 cells assessed as decrease in phosphorylated CDK1 at Thr161 at 500 uM after 24 hrs by Western blotting. Type of series: functional, cell-based. The essentials: as §2
The subject of series [21] is HCT-15. The series is described as follows: Cytotoxicity against human HCT15 cells assessed as growth inhibition after 72 hrs by WST-8 assay. Type of series: functional, cell-based.
For series [22], the system named is HCT-116. Kind of series: Cell cycle arrest in human HCT116 cells assessed as ROS-stimulated accumulation at G2/M phase after 24 hrs by propidium iodide based FACS flow cytometry in presence of N-acetyl-L-cysteine. The class given is functional.
For series [23], the system named is HT-29. Kind of series: Cell cycle arrest in human HT-29 cells assessed as accumulation at G2/M phase at 250 uM after 24 hrs by propidium iodide based FACS flow cytometry. Type of series: functional. The procedure, abridged: (§4)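 HT-29 cells exposed 24 h to 125, 250 or 500 μM, with 0.1% DMSO as vehicle control. Permeabilized with 0.1% Triton X-100, stained with 100 μg/mL PI and analysed by FACSCalibur for G1/S/G2/M percentages. Means ± SD, n = 3; significance tested against DMSO control.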

The subject of series [24] is HT-29. The series is described as follows: Cell cycle arrest in human HT-29 cells assessed as ROS-stimulated accumulation at G2/M phase after 24 hrs by propidium iodide based FACS flow cytometry in presence of MnTBAP. Type of series: functional. The procedure, abridged:
as §3

The subject of series [25] is WI-38. The series is described as follows: Cytotoxicity against human WI38 cells assessed as growth inhibition after 72 hrs by WST-8 assay. The settings on record: wi-38, 72 h. The class given is cell-based.
The subject of series [26] is HT-29. Kind of series: Upregulation of Cyclin B gene expression in human HT-29 cells at 125 to 500 uM after 24 hrs by Western blotting. The class given is functional, cell-based. The procedure, abridged:
as §2

Series [27] concerns HCT-116. The series is described as follows: Cytotoxicity against human HCT116 cells assessed as growth inhibition after 72 hrs by WST-8 assay. The class given is functional, cell-based.
The subject of series [28] is HT-29. The series is described as follows: Upregulation of p21 gene expression in human HT-29 cells at > 250 uM after 24 hrs by Western blotting. The class given is functional, cell-based. The essentials: as §2
The test system of series [29] is HCT-116. Kind of series: Cell cycle arrest in human HCT116 cells assessed as ROS-stimulated accumulation at G2/M phase after 24 hrs by propidium iodide based FACS flow cytometry in presence of L-ascorbic acid. Type of series: functional.
Series [30] concerns HT-29. Kind of series: Cell cycle arrest in human HT-29 cells assessed as accumulation at G2/M phase at > 250 uM after 24 hrs by propidium iodide based FACS flow cytometry relative to control. Type of series: functional. The essentials: as §4
Series [31] has as its system HT-29. The series is described as follows: Cell cycle arrest in human HT-29 cells transfected with p21 siRNA assessed as accumulation at G2/M phase at 500 uM after 24 hrs by propidium iodide based FACS flow cytometry. The class given is functional. The essentials:
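HT-29 cells transiently transfected for 24 h with 10 nM p21 or negative-control siRNA using Lipofectamine RNAiMAX, alongside 24 h exposure to 500 μM or 0.1% DMSO. Cells were PI-stained and cell-cycle phases quantified by flow cytometry. Means ± SD, n = 3, versus DMSO-treated control.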

SMILES strings stand for the structures. The source made the active and inactive calls. No cut-off for these calls is given here.

Consider `COc1ccc(/C=C/C(C)=O)cc1O`, for which the result in series [1] and in series [2] was Active. In addition, the “growth inhibition (GI)” value in series [3] is “Active”.

Take `COc1cccc(/C=C/C(C)=O)c1O`: the outcome in series [1] and in series [2] was Active. The “growth inhibition (GI)” value in series [3] is “Active”.

For the molecule `COc1cc(/C=C/C(=O)CC(=O)/C=C/c2ccc(O)c(OC)c2)ccc1O` [CURCUMIN], the Activity came out at 45% in [4] and 84% in series [5].

In the case of `COc1cc(/C=C/C(C)=O)ccc1O` [DEHYDROZINGERONE], the outcome in [6], in [12], in series [13], in [14], in series [15] and in [17] was Active. Moreover, the outcome in series [19], in series [20], in [23], in series [24], in series [1] and in series [2] was Active. Also, the outcome in series [28] and in series [29] was Active. Moreover, the Activity result is “Toxic” in series [7]; 22% in series [10]; 37% in series [11]; 11% in series [4]; “Toxic” in series [25]. The outcome in series [8], in series [9], in series [16], in [18], in series [22] and in series [26] was inactive. Further, the result in series [31] was inactive. For the same molecule, the “growth inhibition (GI)” value in [21], in series [27] and in series [3] was “Active” throughout. In series [30], the “fold change (FC)” value stood at 2.
